The values that follow come from ChEMBL document CHEMBL3797175, “Discovery of 6-(difluoro(6-(4-fluorophenyl)-[1,2,4]triazolo[4,3-b][1,2,4]triazin-3-yl)methyl)quinoline as a highly potent and selective c-Met inhibitor” (Eur J Med Chem, 2016).

A short description of data set [1]: Selectivity ratio of IC50 for human U87MG cells to IC50 for human MKN45 cells. The following applies: u-87mg atcc. It is filed as ADME, cell-based.
The nature of data set [2]: Cmax in Sprague-Dawley rat at 10 mg/kg, po administered as single dose. It is filed as ADME, organism-based. Also noted: dose 10 mg/kg, route oral. The following applies: in vivo. The procedure, abridged:
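Male Sprague Dawley rats (n=3), single dose. iv 2 mg/kg in 1% DMA/9% Cremophor/90% saline. po 10 mg/kg in 0.5% CMC-Na. Where iv was 10 mg/kg: 10% DMSO/10% Tween 80/80% (40% PEG40); po in that case in 10% DMSO/5% Tween 80/85% saline.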

A further data set concerns AGS. Description: Antiproliferative activity against human AGS cells after 72 hrs by SRB or MTT assay. The data set is classed as functional, cell-based. An outline of the steps:
(§1)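 Cells seeded, exposed next day to a range of concentrations for 72 h. Growth read by sulforhodamine B or MTT. IC50 from four-parameter concentration-response fit. Each concentration tested at least in triplicate, with at least 2 experiments.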

The subject of a further data set is NCI-H661. Description: Antiproliferative activity against human NCI-H661 cells after 72 hrs by SRB or MTT assay. It is filed as functional, cell-based. The following applies: NCI-H661, 72 h. The procedure, abridged:
as §1
For orientation: Formazan colour is commonly taken as a measure of viable cells.

Data set [3] can be described thus: Selectivity ratio of IC50 for human SNU16 cells to IC50 for human MKN45 cells. The data set is classed as ADME, cell-based. The following applies: snu-16.
The target of data set [4] is Hepatocyte growth factor receptor (Homo sapiens, UniProt P08581). Description: Inhibition of c-Met in human EBC1 cells assessed as reduction in ERK phosphorylation at Threonine 202 at 10 nM after 1 hr by Western blot analysis. It is filed as cell-based. An outline of the steps:
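EBC-1 or MKN45 cells treated with compound 1 h at 37 °C without HGF, then lysed in 1× SDS sample buffer. Lysates run on 10% SDS-PAGE and transferred to nitrocellulose. Probed with antibodies to c-Met, phospho-c-Met, phospho-ERK1/2, phospho-AKT, AKT and GAPDH, then HRP secondary. ECL detection.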
For orientation: Immunoblotting shows a protein as a band on a membrane.

pIC50: −log10 of the molar value. Calls of active or inactive are those of the source. The calls are words filed in the database; no cut-off is given here.

Hepatocyte growth factor receptor, sequence (P08581 whole entry): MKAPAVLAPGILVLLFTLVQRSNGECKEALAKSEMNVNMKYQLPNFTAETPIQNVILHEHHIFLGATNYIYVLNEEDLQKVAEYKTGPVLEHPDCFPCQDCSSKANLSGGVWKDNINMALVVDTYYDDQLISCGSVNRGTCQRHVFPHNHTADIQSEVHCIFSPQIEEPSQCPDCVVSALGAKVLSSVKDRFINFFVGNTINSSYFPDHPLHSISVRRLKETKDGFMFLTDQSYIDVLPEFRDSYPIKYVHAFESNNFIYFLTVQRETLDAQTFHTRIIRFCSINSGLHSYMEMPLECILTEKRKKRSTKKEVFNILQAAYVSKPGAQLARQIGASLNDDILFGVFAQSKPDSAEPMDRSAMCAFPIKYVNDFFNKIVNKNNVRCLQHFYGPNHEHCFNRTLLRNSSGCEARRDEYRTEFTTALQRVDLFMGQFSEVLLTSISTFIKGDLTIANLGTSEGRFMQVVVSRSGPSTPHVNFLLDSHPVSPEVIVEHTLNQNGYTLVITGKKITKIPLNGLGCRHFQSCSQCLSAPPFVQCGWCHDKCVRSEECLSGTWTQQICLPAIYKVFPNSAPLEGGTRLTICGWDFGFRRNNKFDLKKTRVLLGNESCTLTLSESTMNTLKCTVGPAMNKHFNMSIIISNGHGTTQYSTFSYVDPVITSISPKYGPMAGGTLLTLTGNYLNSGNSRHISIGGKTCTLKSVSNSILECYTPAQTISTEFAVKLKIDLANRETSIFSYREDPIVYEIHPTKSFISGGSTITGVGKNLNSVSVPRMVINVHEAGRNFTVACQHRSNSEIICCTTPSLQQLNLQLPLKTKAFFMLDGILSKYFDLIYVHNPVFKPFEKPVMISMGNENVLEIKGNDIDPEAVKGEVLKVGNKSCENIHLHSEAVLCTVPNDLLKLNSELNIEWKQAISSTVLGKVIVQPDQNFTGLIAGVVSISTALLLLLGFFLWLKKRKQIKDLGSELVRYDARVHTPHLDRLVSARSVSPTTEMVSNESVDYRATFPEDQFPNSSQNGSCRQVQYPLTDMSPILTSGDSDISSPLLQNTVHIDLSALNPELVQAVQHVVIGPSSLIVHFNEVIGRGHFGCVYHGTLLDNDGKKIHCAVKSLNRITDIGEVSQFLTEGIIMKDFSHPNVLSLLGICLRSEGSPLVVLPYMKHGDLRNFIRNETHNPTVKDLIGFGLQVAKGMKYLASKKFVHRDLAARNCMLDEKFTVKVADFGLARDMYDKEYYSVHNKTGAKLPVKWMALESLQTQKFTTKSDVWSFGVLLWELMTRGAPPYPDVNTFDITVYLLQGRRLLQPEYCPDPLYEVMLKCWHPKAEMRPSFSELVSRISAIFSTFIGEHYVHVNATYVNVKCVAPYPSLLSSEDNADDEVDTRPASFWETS

For `Fc1ccc(-c2cnc3nnc(C(F)(F)c4ccc5ncccc5c4)n3n2)cc1`, the “Ratio IC50” value in data set [1] and in data set [3] was 10000 each time. For the same compound, the Cmax (in general, the maximum level reached in the sampled fluid or tissue) in data set [2] amounted to 869 ng/mL. Besides, the pIC50 in the data set on AGS and in the data set with NCI-H661 was under 5.00 in each case. Besides, the inhibition result in data set [4] is “Active”.
